TbMetRS inhib: Trypanosoma brucei MetRS inhibition. inhibition, % at 11.9 µM. hit rate 0.4% among 360,000. purified T. brucei MetRS, ATP depletion, Kinase-Glo luminescence. AID 624268;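 active means inhibition above a per-plate cutoff of the control wells' mean inhibition plus 3 SD, cut at about 5.5% in these data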
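assay system = parasite MetRS enzyme | timing = 15 min preincubation, 2 h reaction, all 25 °C | evaluation = percent inhibition relative to median high and low control wells | medium = HEPES buffer containing pyrophosphatase, BSA, spermine, DTT | compound = single dose, 11.9 µM final nominal, 0.9% final DMSO | detection = Kinase-Glo luminescence, ATP depletion format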
SKN-1 block: C. elegans SKN-1 inhibition. C. elegans VP596 Pgst-4::GFP/RFP ratio, acrylamide-induced, 24 h. inhibition, % at 21.8 µM. hit rate 0.49% among 360,000. AID 624304;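 active means interference check ratio from 0.5 to 1.5 plus GFP to RFP signal ratio inhibition reaching or exceeding a fixed threshold, cut at about 30% in these data, passing the limit was not always enough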
Arr AP2 block: human beta-arrestin and AP2 interaction inhibition; hit rate 0.31% among 340,000; FITC-arrestin peptide / GST-AP2 beads, flow cytometry; AP2 beta2 appendage carries R879A mutation; inhibition, % at 10 µM;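 active means inhibition above a set limit, near 3 SD of compounds lacking own fluorescence, cut at about 54% in these data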
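test system = AP2 appendage R879A on GSH beads | buffer or medium = PBS plus Tween 20 (0.05%) and BSA (0.1%) | incubation = 12 min plus 1 h, RT | detection = bead flow cytometry, FITC channel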
Rin1 Abl inh: human Rin1-Abl interaction inhibition. P00519+Q13671. TR-FRET Rin1/Abl binding, biochemical. inhibition, % at 7.35 µM. hit rate 0.4% among 360,000; in the data active means inhibition above about 5%, passing the limit was not always enough
MT1-MMP act inh: inhibitors of human MT1-MMP activation. P50281. HT1080 RFP-PRO-GFP cells, GFP/RFP ratio fluorescence, overnight; percent of plate control window, DMSO zero. GFP/RFP ratio change, % at 20 µM. hit rate 0.061% among 360,000;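 active means GFP/RFP ratio change of at least 30% with cell ATP level not reduced by more than half and red fluorescence within 50% of control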
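Test system: HT1080 RFP-PRO-GFP cells; Benchmarks: DMSO and RFP-L50D-GFP cell wells; Timing: cells overnight before dosing, compound overnight, 37 °C, 5% CO2; Compound: one 20 µM compound dose with 1% DMSO; Read-out: GFP/RFP fluorescence ratio.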
MT1-MMP conf: blocks activation of human MT1-MMP in validation testing. HT1080 RFP-PRO-GFP cells, GFP and RFP fluorescence ratio, overnight. hit rate 10% among 200. inhibition, % at 20 µM. shares compounds with MT1-MMP act inh;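 active means inhibition of at least 50% in the primary cell screen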
Of the large screens only hits and unclear results are named; the others gave an inactive call (follow-up assays come after a bar, where shown). An excerpt weighted towards active compounds, which were near 1.6% of everything screened.

CCCCc1nnc(NC(=O)c2ccc(-n3cncn3)c([N+](=O)[O-])c2)s1	none
O=Nc1c(-c2c(O)[nH]c3cc(Br)ccc23)[nH]c2ccccc12	MT1-MMP act inh 77.1 | MT1-MMP conf 70.3
COc1cc(N(C)C)ccc1C=c1c2ccccc2n2c1cc(-c1ccccc1)[n+]2C	MT1-MMP act inh 64.5 | MT1-MMP conf 64.7
Cc1c(C)n(C)c2ccc(C(=O)NCCc3ccco3)cc12	MT1-MMP act inh 33.2 | MT1-MMP conf inactive
COc1cccc(NC(=S)NCc2ccc3c(c2)cc(C)n3C)c1	MT1-MMP act inh 37.5 | MT1-MMP conf inactive
COc1ccc(Nc2ccccc2N)cc1	MT1-MMP act inh 30.9 | MT1-MMP conf 51.0
Cc1cc2cc(CNS(=O)(=O)c3ccc4ccccc4c3)ccc2n1C	MT1-MMP act inh 45.0 | MT1-MMP conf inactive
Cn1cnc2ncnn2c1=S	none (no result: Arr AP2 block)
COC(=O)CCC(=O)OC1(C)C(=O)C2=CN(CC3CC3)C(c3ccc(OC)cc3)=CC2=C(Br)C1=O (stereo not given)	MT1-MMP act inh 30.2 | MT1-MMP conf inactive
CC(=O)Nc1ccc(S(=O)(=O)NCc2ccc3[nH]c(C)cc3c2)cc1	MT1-MMP act inh 30.7 | MT1-MMP conf inactive
CCC(/C=C1\Oc2ccc(OC)cc2N1C)=C\c1sc2ccccc2[n+]1CCCS(=O)(=O)[O-]	MT1-MMP act inh 35.3 | MT1-MMP conf inactive
COC(=O)C1=CN(c2ccc(N3CCOCC3)cc2)C(N)=C(C#N)C1c1ccc(-c2ccccc2)cc1 (stereo not given)	none (no result: Arr AP2 block, Rin1 Abl inh)
CC(C)=CCCC(C)c1cc(C(=O)NCCc2ccc(O)cc2)c(N)s1 (stereo not given)	none (no result: Arr AP2 block, Rin1 Abl inh)
Nc1nc(-c2ccccc2)c(N=Nc2cccc3ccccc23)s1	MT1-MMP act inh 34.5 | MT1-MMP conf inactive
O=C(O)CC/C(=N\Nc1ccccc1[N+](=O)[O-])c1cccs1	MT1-MMP act inh 35.5 | MT1-MMP conf inactive
CC(=O)c1cccc(S(=O)(=O)N2CCC(C(=O)NC3CCCC3)CC2)c1	MT1-MMP act inh 39.7 | MT1-MMP conf inactive
O=C1c2cccc(NCCCNCCO)c2C(=O)c2cccc(NCCCNCCO)c21	MT1-MMP act inh 68.0 | MT1-MMP conf 54.7
CCSCc1nnc(SCC(=O)Nc2cccc(C(C)=O)c2)n1C	none
Cc1cc2cc(CNC(=O)C3CCCC3)ccc2n1C	MT1-MMP act inh 34.6 | MT1-MMP conf inactive
CCN(CC)c1ccc(/C=C2\C(=O)N(c3nnc(C)c(=O)[nH]3)N=C2C)cc1	MT1-MMP act inh 32.8 | MT1-MMP conf inactive
CC1=NN(c2ccccc2)C(=O)/C1=C/C=C/c1ccc(N(C)C)cc1	MT1-MMP act inh 54.8 | MT1-MMP conf inactive
CCn1cc(C(=O)N2CCN(c3cccc(Cl)c3)CC2)c2cc(OC)c(OC)cc2c1=O	none
COc1ccc(NC(=O)CSc2nnc3ccc(-c4cccnc4)nn23)cc1OC	none
O=c1cc2oc3cc(O)c(O)cc3c(-c3ccccc3[N+](=O)[O-])c-2cc1O	Rin1 Abl inh 64.8, MT1-MMP act inh 40.6 | MT1-MMP conf 51.4
O=C(CSc1nc2ccccc2[nH]1)N1CCN(c2ccccc2)CC1	none
CCCC(=O)NCCCc1nc2ccccc2[nH]1	none
O=C(Cc1ccccc1F)Nc1cccc(S(=O)(=O)N2CCCCC2)c1	none (no result: Arr AP2 block)
Cc1[nH]c2ccccc2c1NC(=O)CN1CCN(C(=O)c2ccco2)CC1	none
CCOC(=O)C1(COCc2ccccc2)CCCCC1=O (stereo not given)	none (no result: Arr AP2 block)
Cc1ccc(C)c(N2CCN(C3C(=O)Nc4ccccc4-n4nnnc43)CC2)c1 (stereo not given)	none (no result: Arr AP2 block, Rin1 Abl inh)
Nn1cnc2cc3ccccc3cc2c1=O	none
C[C@H](CO)N1C[C@H](C)[C@H](CN(C)C(=O)c2ccccc2F)Oc2ncc(Br)cc2C1=O	none (no result: Arr AP2 block)
COc1ccc(S(=O)(=O)N2CCCCCC2)cc1C(=O)NCc1ccco1	none
Cc1cccc(NC(=S)NCc2ccc3c(c2)cc(C)n3C)c1C	MT1-MMP act inh 40.5 | MT1-MMP conf inactive
Cc1cc2cc(CNC(=O)Nc3cccc(Cl)c3)ccc2n1C	none
CC(C)CCNC(=O)c1cc(S(=O)(=O)N2CCC3(CC2)OCCO3)ccc1F	none (no result: Arr AP2 block)
COc1cc(/C=N/c2oc(C)c(C)c2C#N)cc(Br)c1O	MT1-MMP act inh 32.5 | MT1-MMP conf inactive
Cc1nc(Nc2ccc(Cl)c(Cl)c2)sc1C(/C=C/c1ccc2c(c1)OCO2)=NNc1ccc([N+](=O)[O-])cc1[N+](=O)[O-]	none
CN(C)c1ccc(C=c2c3ccccc3n3c2c2c([n+]3C)CCCC2)cc1	MT1-MMP act inh 81.8 | MT1-MMP conf 57.0
O=c1[nH]nc(CNc2ccc(O)cc2)c2ccccc12	MT1-MMP act inh 49.3 | MT1-MMP conf inactive
COC(=O)C1=C(C(=O)OC)SC(=C2C(=S)C(C)(C)N(C(=O)C(C)C)c3ccccc32)S1	MT1-MMP act inh 31.0 | MT1-MMP conf inactive
Cc1cc(N(CCO)CCO)ccc1N=Nc1cc(F)ccc1F	MT1-MMP act inh 33.0 | MT1-MMP conf inactive
Cc1ccc(S(=O)(=O)/N=C2\C=C(NS(=O)(=O)c3ccccc3)C(=O)c3ccccc32)c(C)c1	MT1-MMP act inh 39.3 | MT1-MMP conf inactive
Cc1cccc(C)c1Cn1c(C)c(C(=O)NCc2ccc([N+](=O)[O-])cc2)sc1=O	none (no result: Arr AP2 block)
COc1ccc(C(=O)/C=C/Nc2ccccn2)c(OC)c1	none
O=C(CN1CCCC1)N1CCCc2c1c(=O)oc1ccc(OCc3ccccc3)cc21	MT1-MMP act inh 50.6 | MT1-MMP conf inactive
O=C(CSc1ncccn1)NC1CCCC1	none (no result: Arr AP2 block)
Nc1nc(-c2ccccc2)c(N=Nc2ccccc2Cl)s1	SKN-1 block 48.6, MT1-MMP act inh 42.4 | MT1-MMP conf inactive
COc1ccccc1Cc1c(C(C)(C)C)nc2ccc(C)cn12	none (no result: Arr AP2 block)
Cc1ccc2c(c1)C(C)(C)[C@]1(C)NC(=O)CCN21	MT1-MMP act inh 34.7 | MT1-MMP conf inactive
Nc1nc(-c2ccc(Cl)cc2)c(N=Nc2ccc(S(=O)(=O)N3CCOCC3)cc2)s1	MT1-MMP act inh 57.1 | MT1-MMP conf 54.6
COc1ccc(S(=O)(=O)Nc2cc(S(=O)(=O)N3CCOCC3)ccc2OC)cc1	none
O=C(Nc1ccccc1)/C(=C\c1ccccc1)NC(=O)c1ccco1	none

Assay outcomes: PubChem, several laboratories
